Reference: ChEMBL document CHEMBL5096187, “Efficient Synthesis and Bioevaluation of Novel Dual Tubulin/Histone Deacetylase 3 Inhibitors as Potential Anticancer Agents” (J Med Chem, 2021)
pIC50: −log10 of the molar value. Activity calls are given as the source filed them. No cut-off for these calls is given here.

Tests used:
[1] = Antiproliferative activity against human YCC-11 cells assessed as inhibition of cell viability; type: functional, cell-based
[2] = test system: B16-F10; assay: Antiproliferative activity against mouse B16-F10 cells assessed as inhibition of cell viability measured for 48 hrs by microplate reader based MTT assay; type: functional; details: B16-F10, 48 h
How it was run: (§1)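 Cells grown in RPMI-1640 with 10% FBS and seeded at 5000 cells/well. After overnight attachment, compound was added in medium with 0.1% DMSO for 48 h at 37 °C. Read-out was MTT for HCT-116, B16-F10 and A549, and CCK-8 for Jurkat (0.5 mg/mL, 4 h), with absorbance at 570 nm. IC50 from nonlinear regression; at least three independent experiments.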

[3] = test system: B16-F10; assay: Induction of cell cycle arrest in mouse B16-F10 cells assessed as accumulation of cells in G2/M phase at 100 nM measured after 48 hrs by PI/RNaseA staining based flow cytometry analysis (Rvb= 5.76%); type: functional
[4] = test system: B16-F10; assay: Antitumor activity against mouse B16-F10 cells allografted in C57BL/6 mouse assessed as tumor growth inhibition at 10 mg/kg, ip administered for 14 days in presence of Entinostat; type: functional; details: B16-F10, 336 h, time 14 day, read-out: TGI
How it was run: (§2)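 C57BL/6 mice were inoculated subcutaneously with 3×10⁵ B16-F10 cells in PBS and randomized (n = 8). Drugs in ethanol/polyoxyethylene castor oil/saline (1.25:1.25:7.5) or vehicle alone were given i.p. once daily for 14 days. Mice were sacrificed at day 14 and tumors weighed; TGI(%) = [1 − Wt/Wv] × 100 using mean tumor weights.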

[5] = test system: B16-F10; assay: Induction of apoptosis in mouse B16-F10 cells assessed as early apoptotic cells at 100 nM incubated for 48 hrs by Annexin V-FITC/PI analysis (reference value: 1.68 %); type: functional
[6] = Cardiotoxicity in C57BL/6 mouse ssessed as shortening of QTc level by ECG analysis; type: toxicity
How it was run: (§3)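 Mice aged 6–8 weeks dosed by intragastric gavage once daily for 14 days; ECG and heart rate recorded on a PowerLab system.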

[7] = test system: B16-F10; assay: Antitumor activity against mouse B16-F10 cells allografted in C57BL/6 mouse assessed as tumor growth inhibition at 10 mg/kg, ip administered for 14 days; type: functional; details: B16-F10, 336 h, time 14 day, read-out: TGI; how it was run: as §2
[8] = test system: Jurkat; assay: Antiproliferative activity against human Jurkat cells assessed as inhibition of cell viability measured for 48 hrs by microplate reader based CCK-8 assay; type: functional
[9] = test system: B16-F10; assay: Inhibition of cell migration in mouse B16-F10 cells assessed as reduction in wound area measured at 100 nM incubated for 24 hrs by wound healing assay; type: functional; parameters: scale not given: the % may be the effect or the level left
How it was run: (§4)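 Confluent B16-F10 monolayers, seeded overnight, were scratched with a pipette tip and washed to remove debris. Cells were then treated, and phase-contrast images were taken at 0 and 24 h. Migration distance or wound area measured manually against DMSO control; n = 3.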

[10] = test system: HCT-116; assay: Antiproliferative activity against human HCT-116 cells assessed as inhibition of cell viability measured for 48 hrs by microplate reader based MTT assay; type: functional; details: HCT-116, 48 h; how it was run: as §1
[11] = test system: B16-F10; assay: Antitumor activity against mouse B16-F10 cells allografted in C57BL/6 mouse assessed as reduction in tumor weight at 10 mg/kg, ip administered for 14 days in presence of Entinostat; type: functional, organism-based; details: time 14.0 day; how it was run: as §2
[12] = target: Tubulin (Sus scrofa) (UniProt P02554+P02550); assay: Inhibition of pig brain tubulin polymerization at 10 uM measured after 20 mins by spectrometric method relative to control
How it was run: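 Pig brain tubulin was purified by three assembly/disassembly cycles and then phosphocellulose chromatography. Compound at 10 μM in PEM buffer with 1 mM GTP and 5% glycerol at 37 °C. Polymerization followed at 340 nm; inhibition taken at 20 min versus vehicle control.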

[13] = test system: B16-F10; assay: Induction of apoptosis in mouse B16-F10 cells assessed as necrotic cells at 100 nM incubated for 48 hrs by Annexin V-FITC/PI analysis (reference value: 0.012 %); type: functional
[14] = Toxicity in C57BL/6 mouse allografted with mouse B16-F10 cells assessed as body weight loss at 10 mg/kg, ip administered for 14 days; details: in vivo, 336 h
[15] = In vivo inhibition of HDAC in tumor of mouse B16-F10 cells xenografted in C57BL/6 mouse assessed as increase in acetylated histone-H3 expression in presence of Entinostat by […] immunohistochemistry method; type: functional; parameters: scale not given: the % may be the effect or the level left
How it was run: (§5)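 Tumors from the 14-day i.p. B16-F10 study were formalin-fixed and paraffin-embedded. Sections were deparaffinized, treated with 3% H2O2, and antigen-retrieved at pH 9 and 80 °C overnight. Blocked with milk, incubated with anti-Ac-H3 at 4 °C overnight, then IgG secondary and hematoxylin counterstain. Ac-H3-positive ratio quantified from images.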

[16] = Toxicity in C57BL/6 mouse allografted with mouse B16-F10 cells assessed as morphological abnormalities in kidney at 5 mg/kg, ip administered for 14 days in presence of Entinostat by H and E staining based analysis; type: organism-based; details: in vivo, 336 h, time 14 day
How it was run: (§6)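 C57BL/6 mice with subcutaneous B16-F10 allografts, n = 8 per group, given i.p. injections once daily for 14 days. Single agents at 10 mg/kg; combination at 5 + 5 mg/kg. Vehicle: ethanol/polyoxyethylene castor oil/saline 1.25:1.25:7.5. Liver and kidney fixed in 4% paraformaldehyde, paraffin-embedded, H&E stained and examined by microscopy.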

[17] = test system: B16-F10; assay: Inhibition of cell migration in mouse B16-F10 cells assessed as reduction in wound area ratio measured at 100 nM incubated for 24 hrs by wound healing assay; type: functional; parameters: scale not given: the % may be the effect or the level left; how it was run: as §4
[18] = test system: B16-F10; assay: Induction of apoptosis in mouse B16-F10 cells assessed as viable cells at 100 nM incubated for 48 hrs by Annexin V-FITC/PI analysis (reference value: 98.3 %); type: functional; details: read-out: Activity
[19] = test system: B16-F10; assay: Induction of apoptosis in mouse B16-F10 cells assessed as late apoptotic cells at 100 nM incubated for 48 hrs by Annexin V-FITC/PI analysis (reference value: 0.00 %); type: functional
[20] = Cardiotoxicity in C57BL/6 mouse ssessed as shortening of QTc level in presence of Entinostat by ECG analysis; type: toxicity; how it was run: as §3
[21] = test system: B16-F10; assay: Antiproliferative activity against mouse B16-F10 cells assessed as inhibition of cell viability measured for 48 hrs in presence of Entinostat by microplate reader based MTT assay; type: functional; details: B16-F10, 48 h; how it was run: as §1
[22] = Antiproliferative activity against human YCC3/7 cells assessed as inhibition of cell viability; type: functional, cell-based
[23] = target: Tubulin (Sus scrofa, UniProt P02554+P02550); assay: Inhibition of pig brain tubulin polymerization by spectrometric method
How it was run: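 Phosphocellulose-purified pig brain tubulin mixed with graded compound concentrations in PEM buffer (100 mM PIPES, 1 mM MgCl2, 1 mM EGTA) plus 1 mM GTP and 5% glycerol. Absorbance at 340 nm and 37 °C; plateau absorbance used to calculate IC50.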

[24] = test system: A549; assay: Antiproliferative activity against human A549 cells assessed as inhibition of cell viability measured for 48 hrs by microplate reader based CCK-8 assay; type: functional; details: A549, 48 h
[25] = Toxicity in C57BL/6 mouse allografted with mouse B16-F10 cells assessed as morphological abnormalities in kidney at 10 mg/kg, ip administered for 14 days by H and E staining based analysis; type: organism-based; details: in vivo, 336 h, time 14 day; how it was run: as §6
[26] = Toxicity in C57BL/6 mouse allografted with mouse B16-F10 cells assessed as morphological abnormalities in kidney at 5 mg/kg, ip administered for 14 days in presence of (2-phenylthiazol-4-yl)(3,4,5-trimethoxyphenyl)methanone by H and E staining based analysis; type: organism-based; details: in vivo, 336 h, time 14 day; how it was run: as §6
[27] = test system: B16-F10; assay: Antitumor activity against mouse B16-F10 cells allografted in C57BL/6 mouse assessed as tumor growth inhibition at 10 mg/kg, ip administered for 14 days in presence of (2-phenylthiazol-4-yl)(3,4,5-trimethoxyphenyl)methanone; type: functional; details: B16-F10, 336 h, time 14 day, read-out: TGI; how it was run: as §2
[28] = Cardiotoxicity in C57BL/6 mouse ssessed as shortening of QTc level in presence of (2-phenylthiazol-4-yl)(3,4,5-trimethoxyphenyl)methanone by ECG analysis; type: toxicity; how it was run: as §3
[29] = test system: B16-F10; assay: cells; details: Mus musculus, B16-F10, 48 h
[30] = test system: B16-F10; assay: Antitumor activity against mouse B16-F10 cells allografted in C57BL/6 mouse assessed as reduction in tumor weight at 10 mg/kg, ip administered for 14 days in presence of (2-phenylthiazol-4-yl)(3,4,5-trimethoxyphenyl)methanone; type: functional, organism-based; details: time 14.0 day; how it was run: as §2
[31] = In vivo inhibition of HDAC in tumor of mouse B16-F10 cells xenografted in C57BL/6 mouse assessed as increase in acetylated histone-H3 expression in presence of (2-phenylthiazol-4-yl)(3,4,5-trimethoxyphenyl)methanone by […] immunohistochemistry method; type: functional; parameters: scale not given: the % may be the effect or the level left; how it was run: as §5
[32] = test system: B16-F10; assay: Upregulation of AC-H3 in mouse B16-F10 cells incubated for 12 hrs by Western blot analysis; type: functional, cell-based; details: dose 20-200 nM, DDE = dose-dependent effect
How it was run: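 B16-F10 cells (5 × 10⁵/well) treated 12 h with DMSO or compound, lysed in RIPA buffer. 30 μg protein separated by SDS-PAGE and blotted onto PVDF. Blocked 5% BSA 2 h, primary antibody overnight at 4 °C, secondary 1.5 h. Ac-H3 probed, with histone H3 and GAPDH as loading controls; band density quantified; three independent experiments.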

[33] = In vivo inhibition of HDAC in tumor of mouse B16-F10 cells xenografted in C57BL/6 mouse assessed as increase in acetylated histone-H3 expression by […] immunohistochemistry method; type: functional; parameters: scale not given: the % may be the effect or the level left; how it was run: as §5

Tubulin (Sus scrofa), sequence (P02550 whole entry, looked up): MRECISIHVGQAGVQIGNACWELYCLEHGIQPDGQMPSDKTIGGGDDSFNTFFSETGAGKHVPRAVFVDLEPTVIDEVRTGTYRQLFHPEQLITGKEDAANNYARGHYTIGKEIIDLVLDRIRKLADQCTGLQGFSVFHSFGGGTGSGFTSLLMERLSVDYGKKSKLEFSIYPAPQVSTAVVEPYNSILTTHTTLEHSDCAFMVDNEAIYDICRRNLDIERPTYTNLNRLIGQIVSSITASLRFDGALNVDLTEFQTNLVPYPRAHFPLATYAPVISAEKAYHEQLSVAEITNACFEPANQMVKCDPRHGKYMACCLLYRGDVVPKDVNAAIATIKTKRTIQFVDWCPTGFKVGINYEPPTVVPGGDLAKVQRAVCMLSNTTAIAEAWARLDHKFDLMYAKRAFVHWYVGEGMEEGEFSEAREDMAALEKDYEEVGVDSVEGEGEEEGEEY
Tubulin (Sus scrofa), sequence (P02554 whole entry, looked up): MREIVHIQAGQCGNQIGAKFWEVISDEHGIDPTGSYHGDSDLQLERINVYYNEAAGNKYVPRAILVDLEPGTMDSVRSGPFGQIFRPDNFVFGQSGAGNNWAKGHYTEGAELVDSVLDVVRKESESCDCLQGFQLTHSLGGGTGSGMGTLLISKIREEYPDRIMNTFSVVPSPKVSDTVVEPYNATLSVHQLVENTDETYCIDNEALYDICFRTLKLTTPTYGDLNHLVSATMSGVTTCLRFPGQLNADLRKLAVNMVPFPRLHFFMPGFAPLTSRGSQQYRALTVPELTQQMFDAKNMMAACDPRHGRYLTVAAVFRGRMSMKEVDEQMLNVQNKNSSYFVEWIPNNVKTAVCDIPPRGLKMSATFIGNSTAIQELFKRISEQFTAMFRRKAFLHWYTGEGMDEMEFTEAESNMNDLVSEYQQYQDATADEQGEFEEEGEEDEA

## COc1cc(C(=O)c2csc(-c3ccccc3)n2)cc(OC)c1OC
[1]
  pIC50: 5.77
[2]
  pIC50: 6.01
[3]
  Activity: 76.58%
[4]
  inhibition in vivo at 10 mg/kg: 53%
[5]
  Activity: 29.1%
[6]
  Activity: Toxic
[7]
  inhibition in vivo at 10 mg/kg: 25%
[8]
  pIC50: 7.52
[9]
  Activity: 16.2%
[10]
  pIC50: 7.15
[11]
  Activity: Active
[12]
  inhibition: 78%
[13]
  Activity: 0.75%
[14]
  Activity: Non-Toxic
[15]
  Activity: 16.3%
[16]
  Activity: Non-Toxic
[17]
  Activity: 16.24%
[18]
  viability at 0.1 µM: 60.7%
[19]
  Activity: 0.49%
[20]
  Activity: Non-Toxic
[21]
  pIC50: 5.94
[22]
  pIC50: 5.71
[23]
  pIC50: 5.10
[24]
  pIC50: 6.72
[25]
  Activity: Non-Toxic

## Nc1ccccc1NC(=O)c1ccc(CNC(=O)OCc2cccnc2)cc1 [ENTINOSTAT]
[1]
  pIC50: 5.25
[2]
  pIC50: 5.65
[3]
  Activity: 42.17%
[5]
  Activity: 16.3%
[6]
  Activity: Toxic
[7]
  inhibition in vivo at 10 mg/kg: 47%
[26]
  Activity: Non-Toxic
[8]
  pIC50: 6.16
[27]
  inhibition in vivo at 10 mg/kg: 53%
[28]
  Activity: Non-Toxic
[29]
  pIC50: 5.94
[10]
  pIC50: 5.76
[30]
  Activity: Active
[13]
  Activity: 1.37%
[14]
  Activity: Non-Toxic
[18]
  viability at 0.1 µM: 59.9%
[19]
  Activity: 22.4%
[31]
  Activity: 16.3%
[32]
  Activity: Dde
[22]
  pIC50: 4.89
[24]
  pIC50: 5.77
[25]
  Activity: Non-Toxic
[33]
  Activity: 27.9%
